For two compounds, inhibition results are on record in ChEMBL document CHEMBL5712077, “Secreted heat shock protein 90 promotes prostate cancer stem cell heterogeneity” (Oncotarget, 2017).

Common to all, as to conditions: time 3.0 day
In experiment [1] the target is Histone-lysine N-methyltransferase EZH2 (Homo sapiens) (UniProt Q15910). The experiment is described as follows: Inhibition of EZH2 in human ARCaPE cells expressing Hsp90 assessed as reduction in side population at 500 nM after 3 days by Hoechst staining based flow cytometry. The format is cell-based. The method in brief:
(§1)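 Side population by flow cytometry after 3 days of inhibitor treatment. Cells at 1 x 10^6/mL in culture medium were stained with Hoechst 33342 at 5 ug/mL for 2 h at 37C, protected from light. Propidium iodide excluded dead cells. UV laser; Hoechst red 620 nm against blue 448 nm. Gate set on 50 uM verapamil controls. At least three repeats, Student's t-test.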
(A flow cytometer gives signals particle by particle.)

Experiment [2] has the same target. The experiment is described as follows: Inhibition of EZH2 in human DU-145 cells expressing Hsp90 assessed as reduction in side population at 500 nM after 3 days by Hoechst staining based flow cytometry. The format is cell-based. In a few lines:
as §1

For experiment [3] the target is unchanged. Nature of the experiment: Inhibition of EZH2 in human ARCaPE cells expressing Hsp90 assessed as decrease in spheroid growth at 500 nM for 3 days and cells were treated pre-spheroid suspension by microscopic analysis. It counts as cell-based. In a few lines:
(§2)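 Spheroid passaging with inhibitor exposure. Pre-treatment: inhibitor given for 3 days before suspension. Post-treatment: inhibitor given at initial suspension. Continuous: 3-day pre-treatment, then kept on inhibitor in spheroid culture. Cells seeded at 2000 per well in low-attachment plates in DMEM/F12 with N2 and B27. Spheres of at least 5 cells counted at day 10-14 for each passage. Compared with untreated cells by Student's t-test.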

The target is the same in experiment [4]. The experiment is described as follows: Inhibition of EZH2 in human ARCaPE cells expressing Hsp90 assessed as decrease in spheroid growth at 500 nM for 3 days and cells were treated under continuous condition by microscopic analysis. The format is cell-based. The method in brief: as §2
The target is the same in experiment [5]. The experiment is described as follows: Inhibition of EZH2 in human ARCaPE cells expressing Hsp90 assessed as decrease in spheroid growth at 500 nM for 3 days and cells were treated post-spheroid suspension by microscopic analysis. The format is cell-based. The method in brief:
as §2

For experiment [6] the target is unchanged. The experiment is described as follows: Inhibition of EZH2 in human DU-145 cells expressing Hsp90 assessed as decrease in spheroid growth at 500 nM for 3 days and cells were treated pre-spheroid suspension by microscopic analysis. It counts as cell-based. In a few lines:
as §2

Experiment [7] shares this target. Nature of the experiment: Inhibition of EZH2 in human DU-145 cells expressing Hsp90 assessed as decrease in spheroid growth at 500 nM for 3 days and cells were treated under continuous condition by microscopic analysis. The format is cell-based. The method in brief:
as §2

Experiment [8] has the same target. The experiment is described as follows: Inhibition of EZH2 in human DU-145 cells expressing Hsp90 assessed as decrease in spheroid growth at 500 nM for 3 days and cells were treated post-spheroid suspension by microscopic analysis. It counts as cell-based. The method in brief: as §2
The subject of experiment [9] is ARCaPE. The experiment is described as follows: Inhibition of extracellular Hsp90 in human ARCaPE cells expressing Hsp90 assessed as increase in spheroid growth at 1 uM for 3 days and cells were treated post spheroid suspension by microscopic analysis. It counts as cell-based. In a few lines: as §2
The test system of experiment [10] is ARCaPE. Nature of the experiment: Inhibition of extracellular Hsp90 in human ARCaPE cells expressing Hsp90 assessed as decrease in spheroid growth at 1 uM for 3 days and cells were treated under continuous condition by microscopic analysis. The format is cell-based. In a few lines:
as §2

In experiment [11] the test system is ARCaPE. Nature of the experiment: Inhibition of extracellular Hsp90 in human ARCaPE cells expressing Hsp90 assessed as decrease in spheroid growth at 1 uM for 3 days and cells were treated pre-spheroid suspension by microscopic analysis. It counts as cell-based. The method in brief: as §2
Experiment [12] has as its system DU-145. Nature of the experiment: Inhibition of extracellular Hsp90 in human DU-145 cells expressing Hsp90 assessed as reduction in side population ast 1 uM after 3 days by Hoechst staining based flow cytometry. The format is cell-based. In a few lines:
as §1

For experiment [13], the system named is DU-145. Nature of the experiment: Inhibition of extracellular Hsp90 in human DU145 cells expressing Hsp90 assessed as decrease in spheroid growth at 1 uM for 3 days and cells were treated pre-spheroid suspension by microscopic analysis. It counts as cell-based. In a few lines: as §2
Experiment [14] has as its system DU-145. Nature of the experiment: Inhibition of extracellular Hsp90 in human DU145 cells expressing Hsp90 assessed as decrease in spheroid growth at 1 uM for 3 days and cells were treated under continuous condition by microscopic analysis. The format is cell-based. In a few lines: as §2
Another experiment deals with M12. Nature of the experiment: Inhibition of extracellular Hsp90 in human M12 cells expressing Hsp90 assessed as reduction in side population ast 1 uM after 3 days by Hoechst staining based flow cytometry.

Active and inactive are the calls of the source. The calls are words filed in the database; no cut-off is given here.

Chain of Histone-lysine N-methyltransferase EZH2 (Homo sapiens) (Q15910 whole entry, looked up): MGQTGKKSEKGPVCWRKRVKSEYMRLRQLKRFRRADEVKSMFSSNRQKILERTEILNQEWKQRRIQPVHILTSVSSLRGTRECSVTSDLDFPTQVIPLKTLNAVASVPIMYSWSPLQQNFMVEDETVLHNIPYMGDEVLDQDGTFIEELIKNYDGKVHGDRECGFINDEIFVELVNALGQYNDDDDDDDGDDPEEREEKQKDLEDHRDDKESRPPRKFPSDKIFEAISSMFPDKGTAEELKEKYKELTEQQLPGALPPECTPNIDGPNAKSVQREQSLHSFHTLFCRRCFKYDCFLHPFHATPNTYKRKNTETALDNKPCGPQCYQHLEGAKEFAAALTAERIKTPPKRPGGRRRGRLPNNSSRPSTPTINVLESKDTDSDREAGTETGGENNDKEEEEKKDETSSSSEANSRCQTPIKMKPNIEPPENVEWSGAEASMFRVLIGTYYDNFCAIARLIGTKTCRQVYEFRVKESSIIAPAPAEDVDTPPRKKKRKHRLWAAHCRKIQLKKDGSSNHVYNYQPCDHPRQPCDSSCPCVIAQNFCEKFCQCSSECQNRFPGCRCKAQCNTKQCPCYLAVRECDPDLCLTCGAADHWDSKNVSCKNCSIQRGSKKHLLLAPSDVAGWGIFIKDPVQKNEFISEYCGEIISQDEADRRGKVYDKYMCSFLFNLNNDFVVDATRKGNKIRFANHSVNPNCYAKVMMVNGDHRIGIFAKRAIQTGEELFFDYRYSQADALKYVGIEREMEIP

For the compound `CCCc1cc(C)[nH]c(=O)c1CNC(=O)c1cc(-c2ccnc(N3CCN(C)CC3)c2)cc2c1cnn2C(C)C`, the inhibition entry in [1], in [2], in experiment [3], in experiment [4], in [5] and in [6] was “Active” throughout. The inhibition result in [7] and in experiment [8] was “Active” in each case.
Take `COC1=C2C[C@@H](C)C[C@H](OC)[C@H](O)[C@@H](C)/C=C(\C)[C@H](OC(N)=O)[C@@H](OC)/C=C\C=C(/C)C(=O)NC(=CC1=O)C2=O`: in the experiment on ARCaPE [9], the inhibition result was “inactive”. The inhibition entry with ARCaPE [10], with ARCaPE [11], in the experiment with DU-145 [12], in the experiment on DU-145 [13], in the experiment with DU-145 [14] and in the experiment on M12 was “Active” each time.
